{"source": "ChEMBL document CHEMBL4229442", "about": "“Anti-acute myeloid leukemia activity of 2-chloro-3-alkyl-1,4-naphthoquinone derivatives through inducing mtDNA damage and GSH depletion” (Bioorg Med Chem, 2018)", "key": {"HL-60 [1]": {"test_system": "HL-60", "assay": "Induction of mitochondrial membrane potential loss in human HL60 cells assessed as mean fluorescence intensity at 9 uM after 12 hrs by TMRE probe based flow cytometry (reference value: 553)", "format": "functional"}, "HL-60 [2]": {"test_system": "HL-60", "assay": "Induction of mitochondrial membrane potential loss in human HL60 cells assessed as mean fluorescence intensity at 3 uM after 12 hrs by TMRE probe based flow cytometry (reference value: 553)", "format": "functional"}, "HL-60 [3]": {"test_system": "HL-60", "assay": "Induction of mitochondrial membrane potential loss in human HL60 cells assessed as reduction in mean fluorescence intensity at 6 uM after 24 hrs by TMRE probe based flow cytometry relative to control", "format": "functional", "parameters": "scale not given: the % may be the effect or the level left", "how_it_was_run": "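HL-60 cells (5 × 10^5, DMEM + 10% FBS, 37 °C, 5% CO2) treated 12 or 24 h; medium then replaced with fresh medium containing 100 nM TMRE for 30 min at 37 °C, washed three times with PBS pH 7.4. Flow cytometry at 549 nm excitation / 574 nm emission; read-out is mean fluorescence intensity versus untreated control.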"}, "HL-60 [4]": {"test_system": "HL-60", "assay": "Cytotoxicity against human HL60 cells assessed as reduction in cell viability at 1 to 4 uM after 48 hrs in presence of BSO by MTT assay", "format": "functional, cell-based"}, "[5]": {"assay": "Glutathione reactivity in pH 7.4 phosphate buffered saline assessed as isosbestic point at 50 uM by UV-Vis absorption spectral analysis", "format": "physicochemical", "settings": "buffer, pH 7.4, 50 µM", "how_it_was_run": "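50 µM compound was mixed with an equimolar amount of GSH in PBS pH 7.4 at 37 °C, and UV-visible absorption spectra (240–480 nm) were recorded over time (1–30 min).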"}}, "note": "Calls of active or inactive are those of the source. The rule behind the calls is not given here.", "data": [{"smiles": "CCC1=C(Cl)C(=O)c2cc(OC)c(OC)c(OC)c2C1=O", "values": [{"measurement": "Flu intensity", "setting": "HL-60 [1]", "result": 209}, {"measurement": "Flu intensity", "setting": "HL-60 [2]", "result": 318}, {"measurement": "Activity", "setting": "HL-60 [3]", "result": 86, "unit": "%"}, {"measurement": "Activity", "setting": "HL-60 [4]", "result": "Active"}, {"measurement": "Activity", "setting": "[5]", "result": "285 to 317", "unit": "nm"}]}]}
